CCR6 antagonist – antagonists of human CCR6 receptor. P51684. CHO-K1 CCR6 PathHunter beta-arrestin, luminescence, CCL20-stimulated. inhibition, % at 20 µM. 0.49% of 340,000 active;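 active = compounds whose inhibition of the agonist-driven luminescence signal at 20 µM reaches about 50%, limit read from the data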;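 note: cells stimulated with CCL20 at 14 nM final; plate controls were DMSO with CCL20 for no effect and DMSO without agonist for full effect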
APJ antagonist – APJ receptor antagonism; inhibition, % at 20 µM; AID 2521; P35414; 0.32% of 330,000 active; CHO-K1 APJ beta-arrestin complementation, luminescence;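 active = inhibition above about 40% at 20 µM, limit read from the data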;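 note: cells challenged with 10 nM apelin-13 agonist together with compound; plate controls were apelin-13 plus DMSO wells for no effect and DMSO wells lacking apelin-13 for full effect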
CXCR6 inh – inhibitors of human CXCR6 receptor | inhibition, % at 20 µM | AID 602244 | CHO-K1 PathHunter CXCR6 beta-arrestin, luminescence | 0.36% of 360,000 active | O00574; in the data active = inhibition above about 34%, passing the limit was not always enough;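 note: antagonist mode with CXCL16 agonist at 10 nM final; 0% = 10 nM CXCL16 with DMSO and 100% = unstimulated wells without agonist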
APJ ag – activates the human apelin receptor APJ; 0.11% of 330,000 active; P35414; AID 2520; activation, % at 20 µM; CHO-K1 APJ PathHunter beta-arrestin, luminescence; 0% DMSO wells, 100% apelin;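 active = activation more than six SD over the plate average, tested at 20 µM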;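 note: 0% = DMSO alone and 100% = apelin-13 at 10 nM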
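Assay system: CHO-K1 APJ beta-arrestin complementation cell line / Compound: single test compound dose, 20 µM final, 1% DMSO / Times: overnight seeding, 90 min compound at 25 °C, 1 h detection / Technique: beta-gal luminescence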
EBI2 antag – EBI2 (human) antagonism; P32249; EBI2 beta-arrestin recruitment, luminescence, 7a,25-OHC stimulated; inhibition, % at 5 µM; 0.81% of 360,000 active; in the data active = inhibition above about 38%;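 note: enzyme fragment complementation signal reports receptor beta-arrestin coupling in cells; 0% = agonist plus DMSO wells and 100% = wells without agonist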
Target sequence (P32249 whole entry, looked up, the tested form may be a part): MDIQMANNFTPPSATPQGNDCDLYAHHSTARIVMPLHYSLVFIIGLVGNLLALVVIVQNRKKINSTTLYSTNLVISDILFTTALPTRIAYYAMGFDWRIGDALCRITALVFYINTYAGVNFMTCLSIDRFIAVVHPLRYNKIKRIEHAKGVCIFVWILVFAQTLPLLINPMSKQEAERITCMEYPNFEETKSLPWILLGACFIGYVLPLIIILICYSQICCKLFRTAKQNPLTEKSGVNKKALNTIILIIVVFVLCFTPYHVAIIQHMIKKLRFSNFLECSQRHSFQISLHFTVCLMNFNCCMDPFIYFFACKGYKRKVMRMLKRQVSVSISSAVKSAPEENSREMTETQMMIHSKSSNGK
APJ antag confirm – APJ receptor antagonism confirmation. shares compounds with APJ antagonist. APJ beta-arrestin recruitment, luminescence, antagonist mode. inhibition, % at 20 µM. 66% of 950 active; in the data active = inhibition above about 50%
* marks the source's active call; other numbers are inactive results. Rows were chosen to be rich in hits. Some 1.5% of all compounds tested hit in one or more screens of this group.

`CCc1ncc(CN2CCCC(C(=O)Nc3ccc(-c4cscn4)cc3)C2)cn1` (configuration not stated) gave CCR6 antagonist -6, APJ antagonist 12, CXCR6 inh -13, APJ ag 1 and EBI2 antag -4.
For C=CCC[C@H](Cc1ccc(F)cc1)C(=O)OC[C@@H](NC(=O)[C@H](CC=C)CC(=O)NCCO)c1ccccc1 the results were CCR6 antagonist -5, APJ antagonist 10, CXCR6 inh -9, APJ ag 0 and EBI2 antag 4.
For CCOc1ccc(N2CC(C(=O)NC3CCSC3=O)CC2=O)cc1 (configuration not stated) the results were CCR6 antagonist 7, APJ antagonist 15, CXCR6 inh 4, APJ ag 3 and EBI2 antag 7.
For COc1ccc(-c2cc(C3CCN(Cc4ccc([N+](=O)[O-])cc4)CC3)[nH]n2)cc1 the results were CCR6 antagonist 9, APJ antagonist -32, CXCR6 inh -8, APJ ag -3 and EBI2 antag 33.
Screening CCCN(CCC)c1nc(-c2ccccn2)nc2ccccc12 returned CCR6 antagonist 35, APJ antagonist 41*, CXCR6 inh 37, APJ ag -10, EBI2 antag -3 and APJ antag confirm 80*.
`COc1cc(/C=C2\SC(=S)N(NC(=O)c3cccc(O)c3)C2=O)ccc1O` gave CCR6 antagonist 56*, APJ antagonist 41*, CXCR6 inh 42*, APJ ag -8, EBI2 antag 13 and APJ antag confirm 95*.
Screening CCOC(=O)c1c(NC(=O)C2C3C=CC(CC3)C2C(=O)O)sc(C)c1C (configuration not stated) returned CCR6 antagonist -18, APJ antagonist 21, CXCR6 inh -8, APJ ag -11 and EBI2 antag 2.
`COc1cc(/C=C2\C(=O)ON=C2c2ccccc2)cc(Cl)c1O` gave CCR6 antagonist 50, APJ antagonist 46*, CXCR6 inh 17, APJ ag -5, EBI2 antag -9 and APJ antag confirm 66*.
For COc1ccc(S(=O)(=O)N2CCCCC2)cc1NC(=O)[C@@H]1CCCN1C(=O)c1cccs1 the results were CCR6 antagonist 16, APJ antagonist 14, CXCR6 inh -2, APJ ag -3 and EBI2 antag 4.
For COc1ccccc1Cn1c(/C=C/c2ccccc2)nc2ccccc21 the results were CCR6 antagonist 17, APJ antagonist 4, CXCR6 inh 21, APJ ag -1 and EBI2 antag 44.
`Cc1ccc(C(C#N)c2ccc3c(C(F)(F)F)cc(C(F)(F)F)nc3n2)cc1` (configuration not stated) gave CCR6 antagonist 54*, APJ antagonist 49*, CXCR6 inh 35, APJ ag -6, EBI2 antag -9 and APJ antag confirm 80*.
Screening Cc1cc(NC(=O)CSc2nc3cc(Cl)ccc3o2)no1 returned CCR6 antagonist 19, APJ antagonist 29, CXCR6 inh 12, APJ ag -1 and EBI2 antag 1.
For COc1ccc(C(=O)NC(=S)Nc2nc(-c3ccc(OC)c(Br)c3)cs2)cc1Br the results were CCR6 antagonist 27, APJ antagonist 43*, CXCR6 inh 15, APJ ag -1, EBI2 antag -12 and APJ antag confirm 30.
`CCOc1ccc2nc(N=NC3=C(O)CC(C)(C)CC3=O)sc2c1` gave CCR6 antagonist 34, APJ antagonist 41*, CXCR6 inh 30, APJ ag -6, EBI2 antag 3 and APJ antag confirm 51*.
For Cc1cccc(C(=O)N[C@H](C(=O)NCCc2ccc(S(N)(=O)=O)cc2)C(C)C)c1 the results were CCR6 antagonist -2, APJ antagonist 4, CXCR6 inh -4, APJ ag -3 and EBI2 antag -7.
For CCCCNC(=S)NNC(=O)CCn1nc(C)c(Br)c1C the results were CCR6 antagonist 41, APJ antagonist 64*, CXCR6 inh 28, APJ ag -15, EBI2 antag 20 and APJ antag confirm 125*.
For O=C(COC(=O)c1cnccn1)c1ccc(Cl)c([N+](=O)[O-])c1 the results were CCR6 antagonist 87*, APJ antagonist 91*, CXCR6 inh 54*, APJ ag -14, EBI2 antag 11 and APJ antag confirm 140*.
Screening COc1cc(/C=C2/SC(=S)N(c3c(C)n(C)n(-c4ccccc4)c3=O)C2=O)ccc1O returned CCR6 antagonist 51*, APJ antagonist 53*, CXCR6 inh 51*, APJ ag -6, EBI2 antag 18 and APJ antag confirm 92*.
CN1CCN(C(=O)c2cnn(-c3ccccc3)c2NC(=O)c2ccccc2)CC1 was read as CCR6 antagonist 3, APJ antagonist 13, CXCR6 inh 7, APJ ag -2 and EBI2 antag -10.
For COCCNC(=S)N/N=C(\C)c1ccc(Cl)c(Cl)c1Cl the results were CCR6 antagonist 38, APJ antagonist 43*, CXCR6 inh 27, APJ ag -4, EBI2 antag 13 and APJ antag confirm 36.
NS(=O)(=O)c1ccc(N=Nc2c[nH]c(=O)c(O)c2)cc1 was read as CCR6 antagonist 71*, APJ antagonist 53*, CXCR6 inh 44*, APJ ag -10, EBI2 antag 14 and APJ antag confirm 90*.
O=[N+]([O-])c1ccc(-c2cnc3ccccc3n2)cc1 was read as CCR6 antagonist -1, APJ antagonist -9, CXCR6 inh -6, APJ ag 4 and EBI2 antag 8.
`COc1cc2c(cc1OC)C1(CCCC1)CNC2c1cccc([N+](=O)[O-])c1` (configuration not stated) gave CCR6 antagonist 78*, APJ antagonist 47*, CXCR6 inh 63*, APJ ag -9, EBI2 antag 40 and APJ antag confirm 78*.
Screening Cc1ccc(N=C2C(=O)Nc3c(C)cccc32)cc1 returned CCR6 antagonist 58*, APJ antagonist 43*, CXCR6 inh 18, APJ ag -9, EBI2 antag 11 and APJ antag confirm 95*.
CCOc1ccc(S(=O)(=O)N2CCCCC2)cc1NC(=O)Cc1ccsc1 was read as CCR6 antagonist 3, APJ antagonist 2, CXCR6 inh 12, APJ ag -2 and EBI2 antag -1.
For CNS(=O)(=O)c1cccc(C(=O)OCC(=O)c2cc3ccccc3o2)c1 the results were CCR6 antagonist 73*, APJ antagonist 81*, CXCR6 inh 43*, APJ ag -11, EBI2 antag 13 and APJ antag confirm 69*.
Screening c1cncc(-c2nc(-c3ccco3)cs2)c1 returned CCR6 antagonist 28, APJ antagonist 47*, CXCR6 inh 19, APJ ag -6, EBI2 antag 1 and APJ antag confirm 18.
For CC1(C(=O)NS(=O)(=O)Cc2cccc(Cl)c2)CCN1C(=O)C1(c2ccc(Cl)cc2)CCC1 (configuration not stated) the results were CXCR6 inh -3 and EBI2 antag 0.
